One assay relates to DU-145. In words: Cytotoxicity against androgen receptor-deficient human DU145 cells after 96 hrs by trypan blue exclusion assay. Particulars: DU-145, 96 h. The class given is functional, cell-based. In short, it runs like this: (§1)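 Cells grown in DMEM or RPMI with 10% FBS and penicillin-streptomycin. Seeded at 1.0 × 10^5 cells/mL/well in 6-well dishes; compounds were added 24 h later at various concentrations. Viable cells were counted by trypan blue exclusion from duplicate wells after 96 h of treatment, giving a dose-response endpoint.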

Another assay has as its system K562. The experiment in a line: Cytotoxicity against human K562 cells after 96 hrs by trypan blue exclusion assay. The class given is functional, cell-based. Particulars: K562, 96 h. In short, it runs like this: as §1
The subject of assay [1] is HeLa. The experiment in a line: Inhibition of cytoplasmic microtubule polymerization in human HeLa cells at 0.005 uM after 18 hrs by FITC-conjugated DAPI staining based fluorescence microscopy. The class given is cell-based. In short, it runs like this: (§2)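 HeLa grown on glass coverslips and exposed for 18 h to test agent (0.25 or 0.5 μM), paclitaxel or vincristine (0.005 μM), or DMSO. Cells were fixed in 4% paraformaldehyde, blocked, permeabilised, and stained with FITC anti-α-tubulin (1:400) and then DAPI (0.5 ug/mL). Mitotic spindles or interphase cytoplasmic microtubules were scored by fluorescence microscopy at 100x.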

The nature of assay [2]: Drug resistant, ratio of IC50 for human MESSA/DX5 cells to IC50 for human MESSA cells. The assay is classed as functional, MES-SA. In short, it runs like this: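 MES-SA uterine sarcoma cells and the P-glycoprotein-expressing multidrug-resistant MES-SA/DX5 sub-line were grown in DMEM or RPMI with 10% FBS. Cells were plated in 6-well dishes at 1.0 × 10^5 cells/mL/well, dosed at various concentrations 24 h later, and exposed for 96 h. Viable cells were counted by trypan blue exclusion from duplicate wells. The resistant/parental IC50 ratio was taken.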

Assay [3] is described as follows: Cytotoxicity against human MES-SA cells after 96 hrs by trypan blue exclusion assay. The class given is functional, cell-based. In short, it runs like this:
as §1

The nature of assay [4]: Cytotoxicity against human MESSA/DX5 cells after 96 hrs by trypan blue exclusion assay. The assay is classed as functional, cell-based. Particulars: MES-SA/Dx5, 96 h. In short, it runs like this: as §1
The test system of assay [5] is HeLa. In words: Induction of mitotic arrest in human HeLa cells assessed as unbound chromosome outside metaphase plate at 0.005 uM after 18 hrs by FITC-conjugated DAPI staining based fluorescence microscopy. The class given is functional, cell-based. An outline of the steps: as §2

Calls of active or inactive are those of the source. No cut-off for these calls is given here.

As for `COc1cc(OC)c(N/C=C\C(=O)c2c(OC)cc(OC)cc2OC)c(OC)c1`, the IC50 in the assay with DU-145 is 75 µM; in the assay on K562, 50 µM.
Turning to `COc1cc(C(=O)/C=C\Nc2cccc3[nH]ncc23)cc(OC)c1OC`, the results for the IC50 with DU-145 and in the assay with K562 were 0.75 µM and 2.5 µM, respectively.
As for `COc1cc(C(=O)/C=C\Nc2ccc3[nH]ccc3c2)c(Br)c(OC)c1OC`, the IC50 in the assay with DU-145 came to 0.15 µM; with K562, 0.2 µM.
In the case of `COc1cc(OC)c(C(=O)/C=C\Nc2cc(OC)c(OC)c(OC)c2)c(OC)c1`, the half-maximal inhibitory concentration (IC50) stood at 35 µM with DU-145 and 75 µM in the assay on K562.
The like results for `COc1cc(C(=O)/C=C\Nc2ccc3[nH]ccc3c2)cc(OC)c1OC` were, in that order, 0.2 µM and 0.5 µM.
With `COc1cc(OC)c(C(=O)/C=C\Nc2ccccc2O)c(OC)c1`, the half-inhibitory concentration (IC50) in the assay on DU-145 came out at 25 µM; with K562, 75 µM.
The corresponding values for `COc1cc(N/C=C\C(=O)c2cc(OC)c(OC)c(OC)c2)cc(OC)c1OC` are 40 µM and 25 µM.
Take `COc1ccc(N/C=C\C(=O)c2cc(OC)c(OC)c(OC)c2Cl)cc1O`: the IC50 in the assay with DU-145 came to 0.2 µM; in the assay with K562, 0.25 µM.
The corresponding values for `COc1cc(C(=O)/C=C\Nc2ccc3[nH]c(C)cc3c2)cc(OC)c1OC` are 0.6 µM and 0.75 µM.
For `COc1cc(OC)c(C(=O)/C=C\Nc2ccc(Cl)cc2)c(OC)c1`, the IC50 with DU-145 and in the assay on K562 was 25 µM in each case.
As for `COc1cc(C(=O)/C=C\Nc2cc(O)ccc2Cl)cc(OC)c1OC`, the IC50 in the assay with DU-145 was found to be 0.75 µM; with K562 it was 2.5 µM.
`COc1cc(C(=O)/C=C\Nc2ccc(C(F)(F)F)cc2)cc(OC)c1OC`: the concentration for half-maximal inhibition (IC50) in the assay on DU-145 and in the assay with K562 was 0.5 µM in each case.
For `COc1ccc(N/C=C\C(=O)c2cc(OC)c(OC)c(OC)c2[N+](=O)[O-])cc1`, the half-inhibitory concentration (IC50) with DU-145 and with K562 was 0.6 µM each time.
For the molecule `COc1cc(C(=O)/C=C\Nc2ccc3cc[nH]c3c2)cc(OC)c1OC`, the 50% inhibitory concentration (IC50) was 0.1 µM in the assay on DU-145 and 0.2 µM in the assay on K562.
The like results for `COc1ccc(N/C=C\C(=O)c2cc(OC)c(OC)c(OC)c2)cc1N` were, in that order, 0.1 µM and 0.25 µM.
As for `COc1ccc(N/C=C\C(=O)c2cc(OC)c(OC)c(OC)c2)cc1O`, the IC50 with DU-145 and in the assay with K562 was 0.1 µM in each case.
For the molecule `COc1cc(C(=O)/C=C\Nc2ccccc2O)cc(OC)c1OC`, the IC50 turned out to be 0.25 µM in the assay on DU-145 and 0.5 µM with K562.
Consider `COc1cc(OC)c(N/C=C\C(=O)c2cc(OC)c(OC)c(OC)c2)c(OC)c1`, for which the figures for the half-inhibitory concentration (IC50) in the assay with DU-145 and with K562 were 75 µM and 50 µM, respectively.
With `COc1ccccc1N/C=C\C(=O)c1cc(OC)c(OC)c(OC)c1`, the concentration for half-maximal inhibition (IC50) in the assay on DU-145 and in the assay with K562 was 2.5 µM in each case.
For the molecule `COc1cc(C(=O)/C=C\Nc2ccc(Cl)cc2)cc(OC)c1OC`, the IC50 in the assay with DU-145 was 0.5 µM; with K562, 0.25 µM.
Regarding `COc1ccc(N/C=C\C(=O)c2cc(OC)c(OC)c(OC)c2)cc1F`, the IC50 in the assay on DU-145 and in the assay on K562 was 0.25 µM in each case.
As for `COc1ccc(N/C=C\C(=O)c2cc(OC)c(OC)c(OC)c2)cc1`, the IC50 in the assay on DU-145 and in the assay with K562 was 0.5 µM each time.
Regarding `COc1ccc(N/C=C\C(=O)c2ccc(OC)cc2)cc1`, the 50% inhibitory concentration (IC50) with DU-145 came out at 75 µM; with K562 it was 100 µM.
`CC(=O)O[C@H]1C(=O)[C@@]2(C)[C@H]([C@H](OC(=O)c3ccccc3)[C@]3(O)C[C@H](OC(=O)[C@H](O)[C@@H](NC(=O)c4ccccc4)c4ccccc4)C(C)=C1C3(C)C)[C@]1(OC(C)=O)CO[C@@H]1C[C@@H]2O` [PACLITAXEL]: the inhibition entry with HeLa [1] was “inactive”. Moreover, the “Ratio IC50” value in assay [2] is reported as over 100. In addition, the IC50 is 0.004 µM in assay [3] and 0.75 µM in assay [4]. In addition, the result in the assay with HeLa [5] was Active.
Consider `COc1ccc(N/C=C\C(=O)c2c(OC)cc(OC)cc2OC)c(OC)c1`, for which the IC50 with DU-145 and in the assay with K562 was 75 µM each time.
As to `COc1ccc(N/C=C\C(=O)c2cc(OC)c(OC)c(OC)c2Br)cc1`, the 50% inhibitory concentration (IC50) came to 0.2 µM in the assay with DU-145 and 0.25 µM in the assay on K562.
For `COc1cc(C(=O)/C=C\Nc2ccc(OC(F)(F)F)cc2)cc(OC)c1OC`, the half-maximal inhibitory concentration (IC50) was 3 µM in the assay with DU-145 and 20 µM with K562.
For `COc1cc(C(=O)/C=C\Nc2cnc3ccccc3c2)cc(OC)c1OC`, the 50% inhibitory concentration (IC50) with DU-145 was determined as 0.5 µM; in the assay on K562 it was 0.75 µM.
Turning to `COc1ccc(N/C=C\C(=O)c2cc(OC)c(OC)c(OC)c2)cc1Cl`, the IC50 with DU-145 turned out to be 0.2 µM; with K562, 0.25 µM.
For `COc1ccc(C(=O)/C=C\Nc2cc(OC)c(OC)c(OC)c2)cc1`, the half-maximal inhibitory concentration (IC50) in the assay on DU-145 was 50 µM; in the assay on K562, 75 µM.
The corresponding values for `COc1cc(C(=O)/C=C\Nc2ccccc2O)c(Br)c(OC)c1OC` are 0.25 µM and 0.2 µM.
In the case of `COc1cc(C(=O)/C=C\Nc2cccc(O)c2)cc(OC)c1OC`, the IC50 with DU-145 worked out at 0.75 µM; in the assay on K562, 0.5 µM.
Regarding `COc1ccc(N/C=C\C(=O)c2c(OC)cc(OC)cc2OC)cc1`, the IC50 in the assay on DU-145 and in the assay on K562 was 75 µM each time.
`COc1cc(C(=O)/C=C\Nc2cccc3cc[nH]c23)cc(OC)c1OC`: the IC50 in the assay on DU-145 and in the assay with K562 was 2.5 µM throughout.

For the origin of these results see ChEMBL document CHEMBL2086284, “(Z)-1-aryl-3-arylamino-2-propen-1-ones, highly active stimulators of tubulin polymerization: synthesis, structure-activity relationship (SAR), tubulin polymerization, and cell growth inhibition studies” (J Med Chem, 2012).
